Most compounds without a hit are left out; they make up all but 1.9% or so of the library.
M5 ag: human M5 muscarinic receptor agonists, primary screen, CHO-K1 cells, Fluo-8 calcium fluorescence; Muscarinic acetylcholine receptor M5 (Homo sapiens), P08912; CHO-K1 hM5 cells; 0% DMSO wells, 100% maximal acetylcholine response; activation, % at 3 µM; hit rate 0.19% among 360,000; AID 624037, 2012;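 active = activation above the run's mean over test compounds plus 3 SD, cut at about 23% in these data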;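 also: signal is peak over basal fluorescence ratio across the kinetic read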
CHRM4 agonist: human M4 muscarinic receptor agonists, primary screen, CHO-K1 cells, Fluo-8 calcium fluorescence; Muscarinic acetylcholine receptor M4 (Homo sapiens), P08173; CHO-K1 hM4/Gqi5; vehicle 0%, full acetylcholine response 100%; activation, % at 3 µM; hit rate 0.14% among 360,000; AID 624127, 2012;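 active = activation above the run mean over all test wells plus 3 SD, cut at about 32% in these data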;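 also: peak over basal fluorescence ratio per well then scaled between controls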
Target sequence (P08173 whole entry, looked up): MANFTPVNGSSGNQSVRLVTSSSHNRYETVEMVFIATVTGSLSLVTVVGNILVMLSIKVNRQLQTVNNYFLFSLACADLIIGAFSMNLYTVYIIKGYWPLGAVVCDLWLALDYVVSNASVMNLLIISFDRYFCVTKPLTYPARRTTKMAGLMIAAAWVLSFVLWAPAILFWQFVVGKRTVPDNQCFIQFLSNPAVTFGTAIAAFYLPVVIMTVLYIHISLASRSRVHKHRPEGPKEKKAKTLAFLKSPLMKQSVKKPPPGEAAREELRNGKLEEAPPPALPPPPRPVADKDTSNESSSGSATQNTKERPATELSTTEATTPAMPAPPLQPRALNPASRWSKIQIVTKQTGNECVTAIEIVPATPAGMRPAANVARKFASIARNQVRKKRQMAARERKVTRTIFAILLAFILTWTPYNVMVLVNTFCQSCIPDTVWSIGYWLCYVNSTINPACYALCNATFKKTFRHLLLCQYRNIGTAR
M4 antag: human M4 muscarinic receptor antagonists, primary screen, CHO cells, Fluo-8 calcium fluorescence; CHO-hM4 cells, ACh EC80; hit rate 0.73% among 360,000; inhibition, % at 3 µM; Muscarinic acetylcholine receptor M4 (Homo sapiens), P08173; AID 624125, 2012;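 active = inhibition above its plate's cutoff, the mean inhibition of sample wells plus 3 SD, cut at about 27% in these data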
M5 antag: human M5 muscarinic receptor antagonists, primary screen, CHO cells, Fluo-8 calcium fluorescence; Muscarinic acetylcholine receptor M5 (Homo sapiens), P08912; CHO-hM5 cells, ACh EC80; inhibition, % at 3 µM; hit rate 0.59% among 360,000;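 active = inhibition above a per-plate cutoff, the mean of that plate's test compounds plus 3 SD, cut at about 27% in these data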
M5 PAM: human M5 muscarinic receptor positive allosteric modulators, primary screen, CHO-K1 cells, Fluo-8 calcium fluorescence | CHO-K1 hM5, ACh EC20 PAM; 0% = ACh EC20, 100% = ACh EC100 | activation, % at 3 µM | hit rate 0.3% among 360,000;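 active = activation above the run cutoff, the mean activation of all test compounds plus 3 SD, cut at about 18% in these data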
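System: CHO-K1 hM5 cells. Reagent: acetylcholine, EC20 level. Compound dosing: single dose, 3 µM nominal final test concentration. Timing: Post-acetylcholine fluorescence recording 140 s. Detection: Fluo-8 calcium fluorescence. Read-out: % activation, ACh-normalized. Benchmarks: ACh EC20 and EC100 wells. Repeats: singlicate, one well per test compound.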
CHRM4 PAM: human M4 muscarinic receptor positive allosteric modulators, primary screen, CHO-K1 cells, Fluo-8 calcium fluorescence. Muscarinic acetylcholine receptor M4 (Homo sapiens), P08173. CHO-K1 hM4/Gqi5, ACh EC20; 0% = ACh EC20, 100% = maximal ACh. activation, % at 3 µM. hit rate 0.4% among 360,000. AID 624126, 2012;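 active = activation above its plate's cutoff, the mean activation of sample wells plus 3 SD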
Numbers stand for hits; 0 = inactive.

SMILES	M5 ag	CHRM4 agonist	M4 antag	M5 antag	M5 PAM	CHRM4 PAM
Cc1c(Cl)cccc1N(Cc1ccc(C(=O)O)cc1)S(=O)(=O)c1ccccc1	0	0	0	0	0	0
COc1cc(/C=C2/C(=O)CNC2=O)ccc1O	0	0	0	0	0	0
COc1cc(C2/C(=C(\O)c3ccc4c(c3)OCCO4)C(=O)C(=O)N2c2nnc(C)s2)cc(OC)c1OC (stereo not drawn)	0	0	0	0	0	0
COc1ccc2c(c1)c(=O)oc1cc(OCC(=O)NC3CCCCC3)ccc12	0	0	0	0	0	0
COc1cc(C=C2C(=O)C=CC2=O)ccc1O	0	0	31.0	0	0	0
COc1ccc(C)c2sc(N(CCCN(C)C)C(=O)c3ccc4c(c3)OCCO4)nc12	0	0	54	0	0	67
CCC(C)NC(=O)C1CCCN(c2nc(C)cc(OC)n2)C1 (stereo not drawn)	0	0	0	0	20	25
CCN(CC)c1ccc(C(=C2C=CC(=[N+](CC)CC)C=C2)c2ccc(N(CC)CC)cc2)cc1	0	0	43	36	0	0
COc1ccc(C(=O)Nc2cc(OC)c(Cl)cc2OC)cc1	0	0	0	0	0	0
COc1ccccc1CNC(=O)c1ccccc1OC	0	0	0	0	0	0
Nc1ccccc1-c1nnc2n1CCCCC2	0	0	0	0	0	0
CCCn1nnnc1NC(=O)c1cc(Br)ccc1OC	0	0	0	0	0	0
CCOc1ccc(CCNC(=O)c2ccc(=O)[nH]c2)cc1OCC	0	0	0	0	0	0
O=C(c1ccc(N2CCCC2=O)cc1)N1CCN(c2ccccc2)CC1	0	0	0	0	45	0
O=C(CCCn1c(SCC(=O)c2ccc(Cl)cc2)nc2ccccc2c1=O)NCc1ccco1	0	0	0	0	0	0
Cc1ccc(S(=O)(=O)/N=C2/NC(=O)/C(=C\c3cc(Br)cc(Br)c3O)S2)cc1	35	0	0	0	0	0
COc1ccccc1CN1C[C@@H]2C[C@@H](c3ccccc3OC)N3CCC[C@@]23C1=O	0	0	30	0	0	0
Cc1ccc(C2(c3ccccc3)NC(=O)N(CC(=O)NCc3ccco3)C2=O)cc1C (stereo not drawn)	0	0	0	0	18.1	0
CC1CC(C)CN(C(=O)c2cc3c(=O)n4ccccc4nc3s2)C1 (stereo not drawn)	0	0	0	0	0	0
CCc1ccc(Cn2nnc(C(=O)Nc3cccc(C)c3)c2N)cc1	0	0	0	0	0	0
O=C(O)c1cc(Cl)ccc1-c1ccc(/C=C/c2cc(C(F)(F)F)[nH]c(=O)n2)o1	42	39	0	0	0	0
CNCCNC[C@H](Cc1cccc2ccccc12)NCCc1ccccc1	0	0	0	0	0	0
COCCCNC(=O)c1cc(C(=O)Cc2ccccc2)c[nH]1	0	0	0	0	0	0
CC(=O)OCCNc1cc(Sc2nc3ccccc3[nH]2)c2nonc2c1[N+](=O)[O-]	0	0	41	0	0	0
COC(=O)c1cnc(Oc2ccc(NC(=O)NC(=O)c3c(F)cccc3Cl)cc2)cc1C(F)(F)F	0	0	0	0	0	0
SMILES	M5 ag	CHRM4 agonist	M4 antag	M5 antag	M5 PAM	CHRM4 PAM
O=C(O)C1CCC(=O)N(C2CCCCC2)C1c1ccccc1Cl (stereo not drawn)	0	0	0	0	19	0
CCCC1N2CC3([N+](=O)[O-])CN1CC([N+](=O)[O-])(C2)C3(C)C (stereo not drawn)	0	0	0	0	0	20
CCn1c(NC(=O)c2ccccc2F)c(-c2cccs2)c(=O)c2ccccc21	0	0	28.6	0	0	0
COc1ccc(OC)c(C2C(C(=O)c3ccc(C)o3)=C(O)C(=O)N2CCCN2CCOCC2)c1 (stereo not drawn)	0	0	0	0	23	0
CN(CC(=O)Nc1cc(S(=O)(=O)N2CCOCC2)ccc1Cl)C1CCS(=O)(=O)C1 (stereo not drawn)	0	0	0	0	0	0
Cc1ccc(S(=O)(=O)N2CC(C)N(C(=O)N3CCOCC3)C2)cc1 (stereo not drawn)	0	0	0	0	0	0
CCOc1ccc(S(=O)(=O)N2CCOCC2)cc1NC(=O)CSC(=S)N1CCCC1	0	0	0	0	0	0
NC(=O)CC[C@H](NC(=O)c1ccc(F)cc1)C(=O)OCC(=O)Nc1ccc(N2CCOCC2)cc1	0	0	0	0	0	24
O=C(C1CC1)N1CCc2cc(Br)cc(S(=O)(=O)NCCCN3CCCCC3)c21	0	0	0	0	0	0
COC(=O)c1cc(NC(=O)/C=C/c2ccc3c(c2)OCO3)cc(C(=O)OC)c1	0	0	35.7	0	0	0
Cc1nnc(NC(=O)c2ccc3ccccc3c2)o1	0	0	0	0	0	0
CN1CCN(c2ncnc3scc(-c4ccccc4Cl)c23)CC1	0	0	0	30	0	0
O=C(NC1CC1)C1=C[C@@H](C2CCCCC2)C[C@@H](OCc2ccc(CO)cc2)O1	0	0	0	0	0	0
O=C(c1ccc(OC2CCN(CCCc3ccccc3)CC2)cc1)N1CCCC1	0	0	30	0	0	0
Cc1ccc(NC(=O)c2ccccc2NS(=O)(=O)c2ccc(F)cc2)cc1S(=O)(=O)N1CCCCC1	0	0	0	35	0	0
O=C(Nc1ccccc1C(=O)O)c1cc(S(=O)(=O)N2CCOCC2)c(Br)s1	0	0	0	0	18	16
COCCNC(=O)C(=O)N/N=C(\C)CC(=O)Nc1ccc2c(c1)OCO2	0	0	0	0	0	0
Fc1ccc(C2=CC(c3ccco3)n3ncnc3N2)cc1 (stereo not drawn)	0	0	0	0	0	0
COc1ccc(S(N)(=O)=O)cc1C(N)=O	0	0	0	0	0	0
Nc1c(C(=O)c2ccc(Cl)cc2)sc2nc3c(cc12)CCC3	0	0	0	0	0	23
